Measurements from PubChem BioAssay.
Active and inactive are the calls of the source.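 Rule for the calls, unless noted: active = viability at or below 10% of carrier control in both of two separate runs; inconclusive = viability at or below 10% in only one of the two runs; inactive = the rest.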

Columns and labels:
[1] = Her2 expression decrease, cell viability multiplex – SKBR3 breast tumor cells, AlphaScreen, ATP viability, primary screen (AID 461;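 active = Her2 level under about 52% in both replicate screens, with viability over 70% of control, limit read from the data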;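 for Her2 level: lower value means less Her2 protein in the cells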;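 for viability: percent of carrier control wells set as 100% viability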); details: SKBR3 Her2 protein level, 18-24 h, measured here: SKBR3 viability, ATP luminescence, at 10 µM
[2] = biological target: Receptor tyrosine-protein kinase erbB-2 (Homo sapiens) (UniProt P04626); test: as above; details: 18-24 h, at 10 µM, stronger effect = lower value
[3] = reduced viability of SK-BR-3 breast cancer cells – cell-based, 24 h, human, pilot screen (AID 572); details: SK-BR-3 viability, CellTiter-Glo luminescence, at 10 µM, stronger effect = lower value;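 note: compound exposure lasted between 18 and 24 h rather than exactly 24 h; 100% = carrier-treated control wells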
[4] = HUVEC growth inhibition – cell-based, human, primary screen (AID 575;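 active = viability at or below 30% in both replicate assays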;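 note: 100% = median of untreated cell wells with 0.1% DMSO on each plate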); details: HUVEC proliferation, CellTiter-Glo luminescence, 72 h; at 10 µM; stronger effect = lower value
How it was run: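 material = primary HUVEC, no more than 12 passages | input = 1250 cells per well | controls = vehicle and MePR control wells | measured by = CTG luminescence | times = 72 h compound incubation | format = collagen-coated 384-well format | read-out = % viability vs DMSO wells | doses = single 10 µM dose, 0.1% DMSO, from 5x medium stock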

[5] = H69AR cell proliferation blockers – human, duplicate replicates, primary screen (AID 580;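 active = viability at or under a set limit in both replicates, limit being median viability minus 3 SD, cut at about 48% in these data, passing the limit was not always enough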;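 note: 100% = mean luminescence of untreated wells and 0% = no signal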); details: H69AR lung tumor cells viability, ATP luminescence, 72 h; at 10 µM; stronger effect = lower value
[6] = MRP1 drug-resistance reversers in H69AR cells – cell-based, doxorubicin co-treatment, pilot screen (AID 601;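 active = viability loss from added drug above about 55%, and viability with drug at most 40%, in both replicates, limit read from the data, passing the limit was not always enough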); details: CellTiter-Glo, 72 h, at 10 µM; for differential viability (reversal): stronger effect = higher value
[7] = yeast transport mutant growth inhibition pilot in 384-well plates, post-Golgi transport modulator project (AID 636; in the data active = inhibition above about 31%); details: absorbance 615 nm, about 18 h, stronger effect = higher value
[8] = growth suppression of yeast trafficking mutant, preliminary HTS, modulators of trafficking downstream of Golgi apparatus project, 1536-format plate, OD 615 nm (AID 637; in the data active = inhibition above about 30%); details: yeast transport mutant growth, absorbance 615 nm, 18 h; stronger effect = higher value
[9] = H69AR cells + 2 uM doxorubicin, measured here: viability with 2 uM doxorubicin, stronger effect = lower value
[10] = H69AR cells, compound alone cytotoxicity

Sequence of Receptor tyrosine-protein kinase erbB-2 (Homo sapiens) (P04626 whole entry, looked up): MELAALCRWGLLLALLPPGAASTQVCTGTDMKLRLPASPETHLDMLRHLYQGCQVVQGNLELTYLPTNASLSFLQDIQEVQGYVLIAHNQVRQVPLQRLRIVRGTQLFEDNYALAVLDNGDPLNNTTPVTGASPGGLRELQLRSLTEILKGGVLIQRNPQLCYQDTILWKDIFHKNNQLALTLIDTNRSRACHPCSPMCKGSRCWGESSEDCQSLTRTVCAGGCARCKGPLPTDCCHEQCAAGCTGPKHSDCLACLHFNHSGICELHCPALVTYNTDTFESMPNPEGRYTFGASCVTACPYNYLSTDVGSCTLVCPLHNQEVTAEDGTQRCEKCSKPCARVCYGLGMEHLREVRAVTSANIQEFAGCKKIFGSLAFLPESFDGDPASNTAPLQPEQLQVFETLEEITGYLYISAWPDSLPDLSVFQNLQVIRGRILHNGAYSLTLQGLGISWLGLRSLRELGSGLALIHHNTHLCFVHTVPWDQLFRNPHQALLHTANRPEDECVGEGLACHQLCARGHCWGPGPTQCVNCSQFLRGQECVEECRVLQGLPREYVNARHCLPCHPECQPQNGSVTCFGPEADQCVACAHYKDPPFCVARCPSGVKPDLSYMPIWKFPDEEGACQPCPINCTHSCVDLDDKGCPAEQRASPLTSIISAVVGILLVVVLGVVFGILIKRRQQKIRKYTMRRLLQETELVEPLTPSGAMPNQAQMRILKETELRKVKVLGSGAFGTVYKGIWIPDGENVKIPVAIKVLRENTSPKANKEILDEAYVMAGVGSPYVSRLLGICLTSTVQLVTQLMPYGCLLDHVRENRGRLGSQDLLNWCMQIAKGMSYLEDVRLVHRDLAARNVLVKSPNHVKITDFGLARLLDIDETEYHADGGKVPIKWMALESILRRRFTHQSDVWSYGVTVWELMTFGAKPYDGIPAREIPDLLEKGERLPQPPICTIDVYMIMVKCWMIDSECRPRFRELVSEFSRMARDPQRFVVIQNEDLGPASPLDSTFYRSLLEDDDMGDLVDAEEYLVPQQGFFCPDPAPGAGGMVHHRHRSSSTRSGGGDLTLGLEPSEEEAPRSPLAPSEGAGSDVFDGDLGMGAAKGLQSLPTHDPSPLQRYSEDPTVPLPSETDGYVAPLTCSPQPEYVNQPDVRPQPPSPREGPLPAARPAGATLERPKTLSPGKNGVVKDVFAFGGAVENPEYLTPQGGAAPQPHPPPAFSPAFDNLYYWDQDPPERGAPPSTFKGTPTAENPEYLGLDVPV

| SMILES | viability [1] [%] | Her2 level [2] | viability [3] | viability [4] | viability [5] | differential viability (reversal) ([6]; H69AR cells + 2 uM doxorubicin) | viability [6, 9] [%] | viability [6, 10] [%] | inhibition [7] | inhibition [8] |
| --- | --- | --- | --- | --- | --- | --- | --- | --- | --- | --- |
| COC(=O)c1[nH]c2cc(OC)ccc2c1NC(=O)CCN1CCCCC1 | 85 | 114% (inactive) | 85% (inactive) | 116% (inactive) | 98.2% (inactive) | 2.35% (inactive) | 95.8 | 98.2 | -1.97% (inactive) | -4.43% (inactive) |
| COc1ccc(CCn2c(C)cc(C(=O)CSc3nnnn3C)c2C)cc1 | 99.5 | 144% (inactive) | 99.5% (inactive) | 81.7% (inactive) | 101% (inactive) | -3.11% (inactive) | 104 | 101 | -0.13% (inactive) | -1.83% (inactive) |
| C=CCn1c(-c2ccc(OC)cc2)nc2ccccc21 | 118 | 99.5% (inactive) | 118% (inactive) | 110% (inactive) | 95.5% (inactive) | 4.69% (inactive) | 90.8 | 95.5 | -4.27% (inactive) | 3.71% (inactive) |
| CCC(Sc1nc(-c2ccccc2)c(C#N)c(=O)[nH]1)C(=O)Nc1cc(C)on1 (stereo not given) | 90.5 | 111% (inactive) | 90.5% (inactive) | 83% (inactive) | 101% (inactive) | 0.62% (inactive) | 101 | 101 | -1.54% (inactive) | -8.67% (inactive) |
| O=C(NCc1ccco1)c1cnc2n(c1=O)CCS2 | 101 | 94.5% (inactive) | 101% (inactive) | 91.3% (inactive) | 89.5% (inactive) | 0.265% (inactive) | 89.2 | 89.5 | 0.78% (inactive) | -1.48% (inactive) |
| CCS(=O)(=O)Nc1ccc(C(=O)CC2(O)C(=O)Nc3ccccc32)cc1 (stereo not given) | 105 | 91% (inactive) | 105% (inactive) | 90.3% (inactive) | 89.5% (inactive) | -7.81% (inactive) | 97.3 | 89.5 | -5.87% (inactive) | 2.13% (inactive) |
| CCN(Cc1nc2cc(OC)c(OC)cc2c(=O)[nH]1)C(=O)c1ccc(S(=O)(=O)N(C)C)cc1 | 113 | 106% (inactive) | 113% (inactive) | 88.2% (inactive) | 109% (inactive) | 10.3% (inactive) | 98.5 | 109 | -3.07% (inactive) | 3.44% (inactive) |
| Cn1c(=O)c2c(nc(SCCCO)n2Cc2ccccc2Cl)n(C)c1=O | 80.5 | 78.5% (inactive) | 80.5% (inactive) | 67.2% (inactive) | 79.3% (inactive) | 51.5% (inactive) | 27.9 | 79.3 | -1.6% (inactive) | 2.62% (inactive) |
| Cc1[nH]c2ccccc2c(=O)c1CN(C)Cc1ccccc1 | 92.5 | 95% (inactive) | 92.5% (inactive) | 100% (inactive) | 91.8% (inactive) | 2.49% (inactive) | 89.3 | 91.8 | -4.21% (inactive) | -0.98% (inactive) |
| c1coc(-c2nnc(NC3=NCCC3)o2)c1 | 100 | 94% (inactive) | 100% (inactive) | 97.2% (inactive) | 98.7% (inactive) | 11.4% (inactive) | 87.3 | 98.7 | -5.34% (inactive) | -10.2% (inactive) |
| COc1ccc(CN2CC(C(=O)NCCCOC(C)C)CC2=O)cc1 (stereo not given) | 101 | 90.5% (inactive) | 101% (inactive) | 107% (inactive) | 99.1% (inactive) | 3.83% (inactive) | 95.2 | 99.1 | -2.11% (inactive) | 0.81% (inactive) |
| COc1ccc(-n2c(COc3ccccc3)nnc2SCc2ccc(C#N)cc2)cc1 | 88 | 93% (inactive) | 88% (inactive) | 81% (inactive) | 76.4% (inactive) | 22.4% (inactive) | 54.1 | 76.4 | 0% (inactive) | -7.82% (inactive) |
| CCOC(=O)c1sc(NC(=O)CNC(=O)Cn2cnc3sc(C)c(C)c3c2=O)nc1C | 94 | 88.5% (inactive) | 94% (inactive) | 93.4% (inactive) | 104% (inactive) | 7.01% (inactive) | 96.7 | 104 | 1.18% (inactive) | 2.26% (inactive) |
| Cc1nnc2n(-c3ccccc3)c(=O)c3c4c(sc3n12)CCCC4 | 79.5 | 115% (inactive) | 79.5% (inactive) | 96.2% (inactive) | 85.6% (inactive) | 33.2% (inactive) | 52.4 | 85.6 | -7.47% (inactive) | 0.33% (inactive) |
| COCCCNC(=O)c1ccccc1NS(=O)(=O)c1ccc(C)cc1 | 91 | 98% (inactive) | 91% (inactive) | 92.1% (inactive) | 101% (inactive) | 9.35% (inactive) | 91.2 | 101 | -4.27% (inactive) | -5.24% (inactive) |
| CCOC(=O)N1CCN(c2cc3nccnc3cc2F)CC1 | 114 | 92% (inactive) | 114% (inactive) | 84.5% (inactive) | 99.3% (inactive) | 5.61% (inactive) | 93.7 | 99.3 | -7.03% (inactive) | -4.17% (inactive) |
| COc1ccc2cc(C(c3nnnn3C3CCCCC3)N3CCCCCC3)c3nnnn3c2c1 (stereo not given) | 94 | 72.5% (inactive) | 94% (inactive) | 81.6% (inactive) | 64.3% (inactive) | -2.87% (inactive) | 67.2 | 64.3 | -4.8% (inactive) | -2.86% (inactive) |
| Cc1ccc(-c2cc(C(=O)O)n[nH]2)o1 | 95.5 | 128% (inactive) | 95.5% (inactive) | 98.7% (inactive) | 99.3% (inactive) | -1.46% (inactive) | 101 | 99.3 | -3.01% (inactive) | -0.16% (inactive) |
| Cc1ccc(S(=O)(=O)N2CCOCC2)cc1C(=O)Nc1ccccn1 | 87 | 83% (inactive) | 87% (inactive) | 110% (inactive) | 93.8% (inactive) | 7.62% (inactive) | 86.1 | 93.8 | -6.76% (inactive) | -3.17% (inactive) |
| CCOC(=O)C1=C(c2ccccc2)NC(=O)NC1c1ccc(N(C)C)cc1 (stereo not given) | 85.5 | 87% (inactive) | 85.5% (inactive) | 106% (inactive) | 97.6% (inactive) | 0.56% (inactive) | 97 | 97.6 | -2.08% (inactive) | 14.7% (inactive) |
| CC(=O)N1C(=O)C2(Nc3ccccc3N2)c2ccccc21 | 110 | 95.5% (inactive) | 110% (inactive) | 104% (inactive) | 97.6% (inactive) | 9.47% (inactive) | 88.1 | 97.6 | -7.16% (inactive) | -9.5% (inactive) |
| CC(C)(C)OC(=O)NC(CCNC=C1C(=O)OC(C)(C)OC1=O)C(=O)O (stereo not given) | 105 | 92.5% (inactive) | 105% (inactive) | 104% (inactive) | 101% (inactive) | 11.6% (inactive) | 89.2 | 101 | -7.03% (inactive) | -3.5% (inactive) |
| COc1cccc(Cn2c(OCC3CCCO3)nc3c2c(=O)n(C)c(=O)n3C)c1 (stereo not given) | 86.5 | 86% (inactive) | 86.5% (inactive) | 104% (inactive) | 101% (inactive) | -0.075% (inactive) | 101 | 101 | -2.11% (inactive) | 3.77% (inactive) |
| Cc1ccc(-c2noc(CCC(=O)NCCc3ccccc3Cl)n2)cc1 | 77.5 | 90% (inactive) | 77.5% (inactive) | 103% (inactive) | 99.6% (inactive) | 12% (inactive) | 87.7 | 99.6 | -3.29% (inactive) | -5.17% (inactive) |
| CCN(CCO)C1CC(=O)N(c2ccccc2C)C1=O (stereo not given) | 95 | 93.5% (inactive) | 95% (inactive) | 105% (inactive) | 101% (inactive) | 24.2% (inactive) | 76.7 | 101 | -9.46% (inactive) | -2% (inactive) |
| O=C(CCn1c(=O)sc2ccccc21)Nc1nccs1 | 98.5 | 97% (inactive) | 98.5% (inactive) | 115% (inactive) | 108% (inactive) | 16.8% (inactive) | 91.5 | 108 | -2.6% (inactive) | -0.95% (inactive) |
| Cc1cc(C)nc(Sc2ccc3nnc(C(F)(F)C(F)(F)C(F)(F)F)n3n2)n1 | 83.5 | 86.5% (inactive) | 83.5% (inactive) | 99.6% (inactive) | 102% (inactive) | 14.1% (inactive) | 87.6 | 102 | -6.89% (inactive) | 3.93% (inactive) |
| COCCCn1c(SCC(=O)Nc2cccc(C)n2)nnc1-c1ccco1 | 95 | 82.5% (inactive) | 95% (inactive) | 106% (inactive) | 98.5% (inactive) | 12.9% (inactive) | 85.6 | 98.5 | -3.6% (inactive) | -2.95% (inactive) |
